Source: ChEMBL document CHEMBL1154742, “Modular synthesis and in vitro and in vivo antimalarial assessment of C-10 pyrrole mannich base derivatives of artemisinin” (J Med Chem, 2010)

Key:
[1] = tested on: Plasmodium falciparum; assay: Antimalarial activity against chloroquine-sensitive Plasmodium falciparum 3D7 assessed as growth inhibition by [3H]hypoxanthine incorporation assay; assay type: functional, organism-based
How it was run: (§1)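 Asynchronous P. falciparum culture (65-75% rings, 0.5% parasitemia) at 2.5% final hematocrit, with triplicate 3-fold drug dilutions (10.0 to 0.0041 μg/mL) in RPMI 1640 with 0.5% Albumax II, glucose, L-glutamine and 5 μM hypoxanthine. DMSO was ≤0.01% final. After 24 h at 37 °C in 5% CO2, [3H]hypoxanthine (0.2 μCi/well) was added for a further 24 h. Plates were frozen and harvested, incorporation counted by scintillation, and IC50 obtained by curve fitting.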

[2] = Therapeutic index, ratio of IC50 for human KB cells to IC50 for Plasmodium falciparum 3D7; assay type: cell-based; details: KB cells (cytotoxicity) versus Plasmodium falciparum 3D7, read-out: TI
[3] = tested on: Plasmodium falciparum; assay: Antimalarial activity against chloroquine-sensitive Plasmodium falciparum 3D7 assessed as growth inhibition by [3H]hypoxanthine incorporation assay relative to artemisinin; assay type: functional
[4] = tested on: KB; assay: Cytotoxicity against human KB cells after 72 hrs by alamar blue assay; assay type: cell-based
How it was run: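 KB cells seeded at 4 × 10^4 cells/mL in RPMI 1640 with 10% heat-inactivated fetal calf serum and grown 24 h at 37 °C in 5% CO2. Compound dilution series added in triplicate for 72 h, with podophyllotoxin as positive control. AlamarBlue added for 2-4 h; fluorescence read at ex 530/em 585 nm and IC50 obtained by curve fitting.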

[5] = tested on: Plasmodium falciparum; assay: Antimalarial activity against chloroquine-resistant Plasmodium falciparum K1 (Thailand) assessed as growth inhibition by [3H]hypoxanthine incorporation assay relative to artemisinin; assay type: functional
[6] = tested on: Plasmodium falciparum; assay: Antimalarial activity against chloroquine-resistant Plasmodium falciparum K1 (Thailand) assessed as growth inhibition by [3H]hypoxanthine incorporation assay; assay type: functional, organism-based; how it was run: as §1
[7] = tested on: Plasmodium berghei; assay: Antimalarial activity against Plasmodium berghei ANKA infected NMRI mice (Mus musculus) assessed as mean survival time at 10 mg/kg, intraperitoneally 4 consecutive doses for 3 days measured on day 4 by FACS analysis; details: route intraperitoneal
[8] = tested on: Plasmodium berghei; assay: Antimalarial activity against Plasmodium berghei ANKA infected NMRI mice (Mus musculus) assessed as reduction of parasitemia at 10 mg/kg, intraperitoneally 4 consecutive doses for 3 days measured on day 4 by FACS analysis; details: ip
[9] = tested on: Plasmodium berghei; assay: Antimalarial activity against Plasmodium berghei ANKA infected NMRI mice (Mus musculus) assessed as reduction of parasitemia treated perorally for 3 days measured on day 4; assay type: functional; details: po
[10] = tested on: Plasmodium berghei; assay: Antimalarial activity against Plasmodium berghei ANKA infected Swiss CD1 mice (Mus musculus) assessed as reduction of parasitemia at 30 mg/kg, perorally administered after 3 hrs of infection for 3 days measured on day 4 relative to control; assay type: functional; details: route oral
How it was run: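 Male Swiss CD-1 mice (20 g) infected iv with 4 × 10^6 P. berghei ANKA-infected red cells on day 0, in groups of five. Compound was given orally in standard suspending vehicle (carboxymethylcellulose, benzyl alcohol, Tween 80, saline), 3 × 30 mg/kg, starting 3 h post-infection, once daily. Parasitemia was counted on Giemsa-stained smears on day 4 and expressed as % inhibition versus the untreated group mean.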

SMILES: C[C@H]1[C@H](c2ccc(CN3CCCCC3)n2C)O[C@@H]2O[C@@]3(C)CC[C@H]4[C@H](C)CC[C@@H]1[C@@]24OO3
- IC50 [1]: 6.1 nM
- selectivity ratio [2]: 6430
- Ratio IC50 [3]: 2.1
- IC50 [4]: 39200 nM

SMILES: C[C@H]1[C@H](c2ccc(CN3CCSCC3)n2C)O[C@@H]2O[C@@]3(C)CC[C@H]4[C@H](C)CC[C@@H]1[C@@]24OO3
- IC50 [1]: 7.2 nM
- selectivity ratio [2]: 19100
- Ratio IC50 [3]: 1.78
- IC50 [4]: 138000 nM

SMILES: C[C@H]1[C@H](c2ccc(CN3CCS(=O)(=O)CC3)n2C)O[C@@H]2O[C@@]3(C)CC[C@H]4[C@H](C)CC[C@@H]1[C@@]24OO3
- IC50 [1]: 2.2 nM
- selectivity ratio [2]: 31100
- Ratio IC50 [5]: 2.3
- Ratio IC50 [3]: 5.82
- IC50 [4]: 68300 nM
- IC50 [6]: 3.57 nM

SMILES: C[C@H]1[C@H](c2ccc(CN3CCN(C)CC3)n2C)O[C@@H]2O[C@@]3(C)CC[C@H]4[C@H](C)CC[C@@H]1[C@@]24OO3
- IC50 [1]: 6.5 nM
- MSD [7]: 9 days
- selectivity ratio [2]: 14800
- Ratio IC50 [5]: 2.16
- inhibition in vivo at 10 mg/kg [8]: 100%
- Ratio IC50 [3]: 1.97
- ED50 [9]: 1.99 mg/kg
- ED90 [9]: 5.34 mg/kg
- IC50 [4]: 96500 nM
- inhibition in vivo at 30 mg/kg [10]: 100%
- IC50 [6]: 3.8 nM

SMILES: CO[C@H]1O[C@@H]2O[C@@]3(C)CC[C@H]4[C@H](C)CC[C@@H]([C@H]1C)[C@@]24OO3 [ARTEMETHER]
- IC50 [1]: 4.2 nM
- Ratio IC50 [5]: 2.41
- ED90 [9]: 10.6 mg/kg
- inhibition in vivo at 30 mg/kg [10]: 100%

SMILES: C[C@H]1[C@H](c2ccc(CN3CCCC3)n2C)O[C@@H]2O[C@@]3(C)CC[C@H]4[C@H](C)CC[C@@H]1[C@@]24OO3
- IC50 [1]: 3.7 nM
- selectivity ratio [2]: 11400
- Ratio IC50 [3]: 3.46
- IC50 [4]: 42200 nM

SMILES: CC(C)N1CCN(Cc2ccc([C@@H]3O[C@@H]4O[C@@]5(C)CC[C@H]6[C@H](C)CC[C@@H]([C@H]3C)[C@@]46OO5)n2C)CC1
- IC50 [1]: 5.1 nM
- Ratio IC50 [5]: 0.99
- Ratio IC50 [3]: 2.51
- IC50 [6]: 8.3 nM

SMILES: C[C@H]1[C@H](c2ccc(CN3CCOCC3)n2C)O[C@@H]2O[C@@]3(C)CC[C@H]4[C@H](C)CC[C@@H]1[C@@]24OO3
- IC50 [1]: 3.5 nM
- selectivity ratio [2]: 24600
- Ratio IC50 [5]: 4.32
- Ratio IC50 [3]: 3.66
- ED50 [9]: 1.77 mg/kg
- ED90 [9]: 5.2 mg/kg
- IC50 [4]: 86200 nM
- inhibition in vivo at 30 mg/kg [10]: 100%
- IC50 [6]: 1.9 nM

SMILES: CCN(CC)CCCC(C)Nc1ccnc2cc(Cl)ccc12 (stereo not drawn) [CHLOROQUINE PHOSPHATE]
- IC50 [4]: 112000 nM

SMILES: C[C@H]1[C@H](c2ccc[nH]2)O[C@@H]2O[C@@]3(C)CC[C@H]4[C@H](C)CC[C@@H]1[C@@]24OO3
- IC50 [1]: 7.4 nM
- selectivity ratio [2]: 8450
- Ratio IC50 [3]: 1.73
- IC50 [4]: 62500 nM

SMILES: C[C@H]1[C@H](c2ccc(CN3CCOCC3)[nH]2)O[C@@H]2O[C@@]3(C)CC[C@H]4[C@H](C)CC[C@@H]1[C@@]24OO3
- IC50 [1]: 2.5 nM
- selectivity ratio [2]: 22600
- Ratio IC50 [5]: 2.56
- Ratio IC50 [3]: 2.84
- ED50 [9]: 2.11 mg/kg
- ED90 [9]: 4.3 mg/kg
- IC50 [4]: 56500 nM
- inhibition in vivo at 30 mg/kg [10]: 100%
- IC50 [6]: 3.2 nM

SMILES: C[C@H]1[C@H](c2ccc(CN(C)C)[nH]2)O[C@@H]2O[C@@]3(C)CC[C@H]4[C@H](C)CC[C@@H]1[C@@]24OO3
- IC50 [1]: 20.5 nM
- selectivity ratio [2]: 2130
- Ratio IC50 [3]: 0.62
- IC50 [4]: 43600 nM

SMILES: C[C@H]1[C@H](c2cccn2C)O[C@@H]2O[C@@]3(C)CC[C@H]4[C@H](C)CC[C@@H]1[C@@]24OO3
- IC50 [1]: 5.2 nM
- selectivity ratio [2]: 11600
- Ratio IC50 [3]: 2.46
- ED50 [9]: 4.5 mg/kg
- ED90 [9]: 8.5 mg/kg
- IC50 [4]: 60300 nM

SMILES: CCN(CC)Cc1ccc([C@@H]2O[C@@H]3O[C@@]4(C)CC[C@H]5[C@H](C)CC[C@@H]([C@H]2C)[C@@]35OO4)[nH]1
- IC50 [1]: 75.8 nM
- Ratio IC50 [3]: 0.17

SMILES: C[C@H]1[C@H](c2ccc(CN3CCCCC3)[nH]2)O[C@@H]2O[C@@]3(C)CC[C@H]4[C@H](C)CC[C@@H]1[C@@]24OO3
- IC50 [1]: 59.4 nM
- selectivity ratio [2]: 2410
- Ratio IC50 [3]: 0.22
- IC50 [4]: 143000 nM

SMILES: C[C@@H]1CC[C@H]2[C@@H](C)C(=O)O[C@@H]3O[C@@]4(C)CC[C@@H]1[C@]32OO4 [ARTEMISININ]
- IC50 [1]: 12.8 nM
- selectivity ratio [2]: > 27700
- IC50 [4]: > 354000 nM
- IC50 [6]: 8.2 nM

SMILES: C[C@H]1[C@H](OC(=O)CCC(=O)O)O[C@@H]2O[C@@]3(C)CC[C@H]4[C@H](C)CC[C@@H]1[C@@]24OO3 [ARTESUNATE]
- MSD [7]: 8 days
- inhibition in vivo at 10 mg/kg [8]: 98%
- ED50 [9]: 3.23 mg/kg
- ED90 [9]: > 10 mg/kg
- inhibition in vivo at 30 mg/kg [10]: 100%

SMILES: C[C@H]1[C@H](c2ccc(CN3CCC(N4CCCC4)CC3)n2C)O[C@@H]2O[C@@]3(C)CC[C@H]4[C@H](C)CC[C@@H]1[C@@]24OO3
- IC50 [1]: 2.5 nM
- Ratio IC50 [5]: 1.12
- Ratio IC50 [3]: 5.12
- IC50 [6]: 7.3 nM

SMILES: C[C@H]1[C@H](c2ccc(CN3CCN(C)CC3)[nH]2)O[C@@H]2O[C@@]3(C)CC[C@H]4[C@H](C)CC[C@@H]1[C@@]24OO3
- IC50 [1]: 6.5 nM
- MSD [7]: 7 days
- selectivity ratio [2]: 13100
- Ratio IC50 [5]: 1.64
- inhibition in vivo at 10 mg/kg [8]: 98%
- Ratio IC50 [3]: 1.97
- IC50 [4]: 85200 nM
- inhibition in vivo at 30 mg/kg [10]: 97.7%
- IC50 [6]: 5 nM

SMILES: C[C@H]1[C@H](c2ccc(CN3CCCC3)[nH]2)O[C@@H]2O[C@@]3(C)CC[C@H]4[C@H](C)CC[C@@H]1[C@@]24OO3
- IC50 [1]: 16.9 nM
- selectivity ratio [2]: 2780
- Ratio IC50 [3]: 0.76
- IC50 [4]: 47000 nM

SMILES: CC(C)N1CCN(Cc2ccc([C@@H]3O[C@@H]4O[C@@]5(C)CC[C@H]6[C@H](C)CC[C@@H]([C@H]3C)[C@@]46OO5)[nH]2)CC1
- IC50 [1]: 8.5 nM
- MSD [7]: 6 days
- selectivity ratio [2]: 5330
- Ratio IC50 [5]: 2.34
- inhibition in vivo at 10 mg/kg [8]: 90%
- Ratio IC50 [3]: 1.51
- IC50 [4]: 45300 nM
- inhibition in vivo at 30 mg/kg [10]: 90.5%
- IC50 [6]: 3.5 nM

SMILES: C[C@H]1[C@H](c2ccc(CN(C)C)n2C)O[C@@H]2O[C@@]3(C)CC[C@H]4[C@H](C)CC[C@@H]1[C@@]24OO3
- IC50 [1]: 31.6 nM
- Ratio IC50 [3]: 0.4
